The results in this text go back to PubChem BioAssay.

Unmarked numbers belong to inactive results. Results filed as inconclusive are left out. Calls of active or inactive are those of the source.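 How the source made its calls, unless noted: active means inhibition over a set limit, the all-compound mean plus 3 SD, in both replicate runs; inconclusive means over that limit in just one replicate run; inactive means at or under that limit in both runs.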

Test [1] is described as follows: S. cerevisiae growth inhibition in permissive medium (OD615), pilot counter-assay for S. cerevisiae lifespan shortening project, permissive growth control (AID 705;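 active means growth inhibition above 25% in both replicates, a cutoff set 3 SD above the mean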). Particulars: OD615, 24 h, at 10 µM, hits give high values. Put shortly:
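Material: engineered DeaD yeast; Compound: one dose 10 µM, DMSO 0.25% final; Detection: absorbance (optical density) at 615 nm; Buffer or medium: permissive raffinose/galactose medium; Timing: 24 h exposure, 30 °C.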

A short description of test [2]: S. cerevisiae growth inhibition in restrictive medium, OD615, pilot screen, restrictive growth control, yeast lifespan reduction project (AID 706;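 active means growth inhibition above a set limit, 3 SD over mean compound inhibition, in both replicates, cut at about 43% in these data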;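 further: modified DeaD lifespan yeast strain shifted to restrictive glucose medium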). Particulars: OD615, 48 h, at 10 µM, hits give high values. Summed up:
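Buffer or medium: restrictive glucose medium (CSMM-D); test system: modified S. cerevisiae; doses: single dose of 10 µM compound final, 0.25% DMSO; schedule: 48 h compound exposure at 30 °C; detection: absorbance (optical density) measured at 615 nm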

Test [3] is described as follows: doxorubicin toxicity protection in MRP-1 cells – H69AR cells, CellTiter-Glo, duplicate, MRP-1 activator project, pilot screen (AID 807;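 active means viability increase at or above a cutoff of the median across tested compounds plus 3 SD, cut at about 8.5% in these data, passing the limit was not always enough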;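 further: compound pretreatment 18-22 h then 72 h combined with doxorubicin; 0% = doxorubicin alone and 100% = vehicle without doxorubicin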). Particulars: H69AR viability with doxorubicin, CellTiter-Glo luminescence; at 10 µM; hits give high values.
Test [4] can be described thus: viability of HCT116 without oncogenic beta-catenin – human colon tumor cells, pilot screen (AID 823;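 active means cell viability at or below a set limit in both duplicate runs, the limit being the all-compound median minus 4 SD, cut at about 23% in these data, passing the limit was not always enough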;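 further: 0% = wells killed by 20 µM Hyamine and 100% = untreated DMSO cell wells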). Particulars: HCT116 beta-catenin knockout viability, CellTiter-Glo, 60 h; at 10 µM; hits give low values. On the technique in general: ATP-based viability assays read luminescence as a measure of living cells.
Test [5] can be described thus: viability of PTEN-null HCT116 cells – cell-based, HCT116 clonal line, CellTiter-Glo, pilot screen (AID 824;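 active means viability at or below 27.92% in each of two runs, the all-compound median minus 4 SD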;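 further: 0% = 20 µM Hyamine control and 100% = vehicle cell control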). Particulars: HCT116 PTEN-deleted viability, 60 h, at 10 µM, hits give low values.
Test [6] in a line: RAM pathway blockade in budding yeast – dse1pr::URA3 reporter, 5-FOA selection, pilot screen (AID 869).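 Further: 0% = DMSO wells with no growth and 100% = 10 µM 1-NA-PP1 with full growth; RAM network block rescues cells from 5-FOA so hits raise OD615 growth.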 Particulars: S. cerevisiae dse1pr::URA3 5-FOA growth, OD615, 2 d; at 10 µM; hits give high values; strain carries analog-sensitive mutant Cbk1 kinase.
Test [7] in a line: RAM signaling pathway blockade in yeast – S. cerevisiae, Pdr1DBD-CYC8 efflux-inhibited sensitized strain, primary screen (AID 1298;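 active means RAM network inhibition above 8.4% in each of two replicates, 3 SD over the compound average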;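 further: 0% = DMSO untreated cells without growth and 100% = 10 µM 1-NA-PP1 full growth; higher means more yeast growth rescued from 5-FOA killing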). Particulars: S. cerevisiae cbk1-as DSE1-URA3 strain, 5-FOA growth OD615, 2 d; at 50 µM; hits give high values.

Take `CCOC(=O)c1[nH]c2c(c1C)C(=O)CC(c1ccc(F)cc1)C2` (stereo unspecified): the growth inhibition is -5.83% in test [1] and -18.5% in test [2]. The viability increase in test [3] was -4.6%. In addition, the viability in test [4] is 16.7% (active); in test [5], 20.4% (active). Also, the inhibition in test [6] is 0.11%. Moreover, the RAM network inhibition in test [7] was 1.42%.

In the case of `CCOC(=O)C1=C(C)NC(C)=C(C(=O)OCC)C1C(=O)O`, the results for the growth inhibition in test [1] and in test [2] were -3.05% and -4.22%, respectively. The viability increase in test [3] is -3.51%. Besides, the viability was 93.5% in test [4] and 90% in test [5]. Moreover, the inhibition in test [6] was 0.265%. In addition, the RAM network inhibition in test [7] is 1.53%.

Turning to `O=C(CN1CCOc2ccccc21)N1CCC(Cc2ccccc2)CC1`, the growth inhibition in test [1] is -3.59%; in test [2] it was 21.2%. In test [3], the viability increase was -3.42%. In addition, the viability in test [4] was 88%; in test [5] it was 95.1%. Also, the inhibition in test [6] was 1.46%. Besides, the RAM network inhibition in test [7] is 8.63%.

As for `O=C(Nc1cccc(C(F)(F)F)c1)c1cnc2n(c1=O)CCS2`, the results for the growth inhibition in test [1] and in test [2] were -9.46% and 5.56%, respectively. Also, the viability increase in test [3] is 0.63%. Further, the viability in test [4] is 108%; in test [5], 95.2%. Besides, the inhibition in test [6] was 2.6%. Moreover, in test [7], the RAM network inhibition is 5.71%.

As to `CCC1Oc2ccc(C)cc2N(CC(=O)NCCc2ccc(OC)c(OC)c2)C1=O` (stereo unspecified), the figures for the growth inhibition in test [1] and in test [2] were -6.91% and 3.82%, respectively. Moreover, in test [3], the viability increase was -0.77%. The viability in test [4] was 95.2%; in test [5] it was 92.4%. In addition, the inhibition in test [6] was 1.23%. Further, the RAM network inhibition in test [7] is -0.46%.

`C=C(C)CSc1nnc(-c2ccc(OC)c(OC)c2)n1N`: the growth inhibition is 11.8% in test [1] and 7.34% in test [2]. Further, in test [3], the viability increase was -0.31%. The viability is 96% in test [4] and 99.2% in test [5]. Also, in test [6], the inhibition was -0.36%. The RAM network inhibition in test [7] is 3.74%.

Regarding `Cc1cc(C(=O)N2CCN(S(C)(=O)=O)CC2)sc1-c1ccccc1`, the growth inhibition in test [1] was -7.32%; in test [2], 3.48%. The viability increase in test [3] was -2.61%. The viability in test [4] was 94.9%; in test [5] it was 94%. Further, in test [6], the inhibition is 3.19%. The RAM network inhibition in test [7] was 6.22%.

Turning to `CCC(=O)N1C(C(=O)N2CCCC2)CSC1c1ccc(OC)cc1` (stereo unspecified), the values for the growth inhibition in test [1] and in test [2] were -12.1% and -12.3%, respectively. The viability increase in test [3] is -3.3%. For the same compound, the viability is 96% in test [4] and 97.5% in test [5]. The inhibition in test [6] is -0.035%. In addition, in test [7], the RAM network inhibition was 0.53%.

Turning to `COc1ccc(C2C(C(N)=O)=C(C)Nc3nc(-c4ccccc4)nn32)cc1OC` (stereo unspecified), the values for the growth inhibition in test [1] and in test [2] were -4.7% and -8.15%, respectively. Further, in test [3], the viability increase was -1.13%. Moreover, the figures for the viability in test [4] and in test [5] were 95.3% and 95.2%, respectively. Also, the inhibition in test [6] was 0.78%. Besides, the RAM network inhibition in test [7] was -0.68%.

Consider `COc1ccc(C2C(C(=O)Nc3cc(C)on3)c3ccccc3C(=O)N2C)cc1` (stereo unspecified), for which the growth inhibition is 2.9% in test [1] and -2.79% in test [2]. In addition, in test [3], the viability increase was -1.73%. For the same compound, the viability in test [4] and in test [5] was 101% throughout. In test [6], the inhibition is 1.46%. Also, the RAM network inhibition in test [7] is 0.37%.

`CCC(C)(C(=O)NC1CCCCC1)N(Cc1ccco1)C(=O)CNC(=O)c1ccccc1` (stereo unspecified): the results for the growth inhibition in test [1] and in test [2] were -14.3% and -12.2%, respectively. The viability increase in test [3] is -3.39%. The viability is 83.5% in test [4] and 90.1% in test [5]. In test [6], the inhibition was 0.145%. Moreover, in test [7], the RAM network inhibition was 6.49%.

Turning to `Cc1nn(Cc2c(Cl)cccc2Cl)c(C)c1NC(=O)c1cc(C(C)C)on1`, the values for the growth inhibition in test [1] and in test [2] were -10.6% and 0.6%, respectively. In addition, in test [3], the viability increase was -1.33%. Further, the figures for the viability in test [4] and in test [5] were 74.2% and 62.9%, respectively. The inhibition in test [6] was 2.81%. For the same compound, the RAM network inhibition in test [7] is 2.56%.

`COC(=O)c1nnn(Cc2ccccc2)c1N`: the results for the growth inhibition in test [1] and in test [2] were -6.96% and -7.86%, respectively. For the same compound, the viability increase in test [3] was -1.68%. For the same compound, the viability is 103% in test [4] and 98.8% in test [5]. For the same compound, the inhibition in test [6] is 0.585%. Further, the RAM network inhibition in test [7] was 0.17%.

On to `COc1ccc2nc(NC(=O)c3ccc4ncsc4c3)sc2c1`, for which the growth inhibition is 0.465% in test [1] and 13% in test [2]. Also, in test [3], the viability increase was -3.84%. For the same compound, the viability in test [4] is 81.3%; in test [5], 82.5%. The inhibition in test [6] was 3.54%. In addition, in test [7], the RAM network inhibition is 8.79%.

Turning to `CCSc1nnc(NC(=O)c2c(-c3ccccc3Cl)noc2C)s1`, the growth inhibition in test [1] is 0.595%; in test [2] it was 2.59%. Besides, in test [3], the viability increase was -1.87%. Besides, the figures for the viability in test [4] and in test [5] were 97.8% and 88.2%, respectively. Besides, in test [6], the inhibition was 1.04%. In addition, in test [7], the RAM network inhibition is 8.79%.

As to `COc1cccc(CNC(=O)c2ccc(NC(=O)C3CCCO3)cc2)c1` (stereo unspecified), the values for the growth inhibition in test [1] and in test [2] were -23.1% and -16.5%, respectively. Moreover, the viability increase in test [3] is 0.53%. Further, the viability in test [4] was 95.1%; in test [5], 97.2%. Also, in test [6], the inhibition was 1.14%. Also, the RAM network inhibition in test [7] is 7.03%.

Turning to `CCc1cccc(OCC(=O)Nc2ccc(S(=O)(=O)Nc3onc(C)c3C)cc2)c1`, the growth inhibition in test [1] was -13.4%; in test [2] it was 8.17%. In test [3], the viability increase is -1.89%. Besides, the viability was 98.7% in test [4] and 97% in test [5]. Moreover, the inhibition in test [6] was -0.085%. Moreover, in test [7], the RAM network inhibition was 1.89%.

For the compound `COc1ccc2c(=O)c(N3C(=O)c4ccccc4C3=O)c(C)oc2c1`, the growth inhibition is -11.8% in test [1] and -0.32% in test [2]. The viability increase in test [3] was -1.12%. Also, the viability in test [4] was 94.2%; in test [5], 92.6%. Moreover, in test [6], the inhibition was -0.25%. Further, in test [7], the RAM network inhibition is 1.33%.

What is called viability is a read-out of living cells in per cent, often relative to untreated cells. As usually defined, the inhibition is the relative decrease from the control value, in per cent.
